Screening data deposited in PubChem by several laboratories.
STAT3 activator: activators of IL-6 induced STAT3 signaling | activation (% of control), % at 5.6 µM | U3A cells, IL-6 STAT3-luciferase reporter, luminescence; 100% = signal with IL-6 EC80 alone | AID 871 | 0.91% of 190,000 active;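 active = activation above the screen-wide mean of compound activation plus 3 SD, cut at about 130% in these data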;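 also: 0% = background luminescence of wells with medium and substrate only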
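Detection: reporter luminescence signal / Assay system: STAT1-lacking human U3A cells, STAT3 luciferase reporter / Incubation: compound pre-incubation 1 h before IL-6, then 6 h stimulation at 37 °C / Control set: IL-6-only high control / Read-out: % activation relative to IL-6 control / Probe or stimulus: Interleukin-6, 33 ng/mL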
STAT3 blocker: inhibitors of IL-6 induced STAT3 signaling; 0.89% of 190,000 active; inhibition, % at 5.5 µM; U3A cells, IL-6 STAT3-luciferase reporter, luminescence; host cell line lacks STAT1;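 active = inhibition above the mean inhibition across all screened compounds plus 3 SD, cut at about 44% in these data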;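 also: 0% = DMSO only wells and 100% = 100 µM nifuroxazide control wells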
FLuc inhib CS: Photinus pyralis luciferase inhibition counter-screen. inhibition, % at 10 µM. P08659. AID 1006. ATPLite firefly luciferase biochemical luminescence, 10 min. 1.5% of 200,000 active;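 active = inhibition above about 50% when tested at 10 µM, limit read from the data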
Target sequence (P08659 whole entry, looked up): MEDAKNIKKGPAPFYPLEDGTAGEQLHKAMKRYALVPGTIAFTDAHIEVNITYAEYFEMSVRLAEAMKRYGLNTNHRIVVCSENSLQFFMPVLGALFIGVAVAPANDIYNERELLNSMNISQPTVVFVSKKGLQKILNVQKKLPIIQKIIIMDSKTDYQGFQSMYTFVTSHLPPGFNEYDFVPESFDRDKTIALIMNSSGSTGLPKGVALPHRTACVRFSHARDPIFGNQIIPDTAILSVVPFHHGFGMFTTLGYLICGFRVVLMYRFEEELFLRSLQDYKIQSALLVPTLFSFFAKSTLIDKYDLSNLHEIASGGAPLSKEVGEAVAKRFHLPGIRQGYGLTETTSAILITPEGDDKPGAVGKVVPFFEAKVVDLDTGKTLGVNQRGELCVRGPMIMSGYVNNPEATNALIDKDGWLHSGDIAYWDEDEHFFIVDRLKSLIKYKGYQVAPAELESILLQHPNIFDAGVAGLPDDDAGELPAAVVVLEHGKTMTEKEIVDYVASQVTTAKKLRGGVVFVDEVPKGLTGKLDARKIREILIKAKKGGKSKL
STAT1 inh: STAT1 signaling inhibition; NIH 3T3 STAT1-luciferase reporter, IFN-gamma, luminescence; inhibition, % at 5.5 µM; 0.35% of 200,000 active; AID 920;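 active = inhibition above a set limit, the mean inhibition across all tested compounds plus 3 SD, cut at about 34% in these data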;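 also: 0% = IFN-gamma with DMSO and 100% = IFN-gamma with 300 µM nifuroxazide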
FLuc act counter: affects firefly luciferase, flagging false hits in luciferase stimulation screens; P08659; ATPlite luciferase biochemical, luminescence, 10 min; 0 = ATP-free wells, 1 = DMSO control; activation factor at 10 µM; 200,000 tested, under 10 active; AID 1027;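 active = luciferase activation factor, scaled between plate controls, of at least 2 with compound at 10 µM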
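System: luciferase plus luciferin reagent, cell-free; medium: PBS as buffer for the ATP substrate; dosing: test compounds dosed from 2 mM stocks in 100% DMSO; timing: 10 min post-reagent at room temperature; measured by: luminescence measurement of luciferase light output; evaluation: luciferase activation, seen as luminescence increase over controls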
STAT1 act: increases IFN-gamma driven STAT1 reporter signal; NIH 3T3 STAT1-luciferase reporter, luminescence; 100% = IFN-gamma alone, no compound; activation (% of control), % at 5.5 µM; 2.6% of 200,000 active; AID 932;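 active = activation above the screen-wide mean activation plus 3 SD, cut at about 130% in these data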;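 also: raw ratio to IFN-gamma control signal so 100% means no change and 0% no light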
* hit, by the source's call; . = no result given. This is a sample that favours compounds with a hit; in the whole collection about 4.9% have one here.

SMILES | STAT3 activator | STAT3 blocker | FLuc inhib CS | STAT1 inh | FLuc act counter | STAT1 act
O=C(COC(=O)CNC(=O)c1ccccc1)Nc1ccc(F)c([N+](=O)[O-])c1 | 104.2 | 0.2 | 0.6 | 5.9 | 1 | 96.0
CC1CC1C(=O)OCC(=O)NC(=O)NC12CC3CC(CC(C3)C1)C2 (stereo not drawn) | 112.7 | -9.5 | -3.4 | -28.7 | 1 | 126.9
CCCCc1n(CC(=O)c2ccc(Cl)cc2)c2ccccc2[n+]1C | 99.5 | 2.0 | -7.1 | 2.9 | 1.1 | 96.3
c1ccc2nc3c(nc2c1)sc1nc2ccccc2n13 | . | . | -6.1 | . | 1.1 | .
Cn1c(/N=C/c2c(O)ccc3ccccc23)nc2ccccc21 | 133.7* | -36.3 | 3.9 | 10.5 | 1 | 90.3
CCCn1c(C)cc(C(=O)COC(=O)c2nccnc2N)c1C | 77.5 | 28.6 | 78.1* | 30.7 | 0.2 | 70.2
O=C(O)CSC1=NC(=Nc2ccc(Cl)cc2)C2(CCCCC2)N1c1cccc(C(=O)O)c1 | 101.2 | 0.9 | -4.3 | 0.7 | 1 | 99.4
O=C(CNS(=O)(=O)/C=C/c1ccccc1)OC1CCOC1=O (stereo not drawn) | 104.9 | -4.2 | -5.0 | -1.8 | 1.1 | 101.5
COc1ccc(C)cc1N(C(=O)c1ccccc1F)c1nc2ccccc2s1 | 123.8 | -27.6 | -4.2 | 2.3 | 1 | 98.0
CC(=Nc1ccc(C)cc1C)c1sc2ccccc2c1O | 71.2 | 35.8 | 84.8* | -48.4 | 0.2 | 142.6*
Cc1ccc(OCc2nc(-c3ccccn3)no2)c(Br)c1 | 33.9 | 83.3* | 79.1* | 48.1* | 0.2 | 56.0
O=C(/C=C/c1ccccc1)OCCCN=C1NS(=O)(=O)c2ccccc21 | 85.4 | 23.9 | -8.1 | 4.7 | 1.1 | 93.8
CCOc1cc(/C=N/NC(=O)CSc2nncn2C)ccc1OCc1cccc(C)c1 | 77.1 | 28.8 | 6.3 | 10.3 | 0.9 | 90.7
CC(=O)Cc1nsc(Nc2ccc(F)cc2)n1 | 100.2 | 5.4 | -2.1 | -11.4 | 1 | 110.3
C=CCSc1n[nH]c(-c2ccc(OC)cc2)n1 | 90.4 | 14.9 | 20.5 | -43.7 | 0.8 | 140.5*
COc1ccc(CN=C2Nc3ccccc3CS2)cc1 | 96.6 | 10.0 | 53.1* | -28.4 | 0.5 | 125.9
COC(=O)c1ccc2nc(NC(=O)C(C)C)sc2c1 | 75.5 | 32.5 | 60.4* | -36.7 | 0.4 | 134.4*
CCc1ccc(C(=O)COC(=O)c2nn(C)c(=O)c3ccccc23)cc1 | 98.3 | 1.9 | 21.9 | 0.0 | 0.8 | 100.1
Cc1cc(C)c(S(=O)(=O)NCCOc2ccccc2)c(C)c1-n1cnnn1 | 96.2 | 15.2 | -2.6 | 19.6 | 1 | 81.3
C=CCn1c(SCC(=O)Nc2ccc(-c3nc4ccc(C)cc4s3)cc2)nnc1-c1ccncc1 | 109.7 | -14.5 | -2.9 | -33.9 | 1 | 130.2*
COc1ccc(-n2nc3cc(C)c(NC(=O)C(C)C)cc3n2)cc1 | 79.3 | 25.9 | 19.4 | -42.8 | 0.8 | 139.2*
O=C(c1cc2ccccc2[nH]1)N1CCOCC1 | 135.2* | -38.7 | -8.5 | 2.0 | 1.1 | 98.3
c1cn2cc(CSC3CCCCC3)nc2s1 | 102.7 | -3.5 | 9.4 | -36.5 | 0.9 | 133.7*
Cc1ccc(OCc2nc3ccccc3[nH]2)cc1 | 73.6 | 32.0 | 87.5* | -53.3 | 0.1 | 146.7*
COCCn1c(C)cc(C(=O)CSc2nnc(C)s2)c1C | 26.3 | 92.4* | 70.5* | 39.0* | 0.3 | 64.4
SMILES | STAT3 activator | STAT3 blocker | FLuc inhib CS | STAT1 inh | FLuc act counter | STAT1 act
Cc1cc(C)nc(NC(=O)/C=C/c2ccc3c(c2)OCO3)c1 | 98.8 | -0.8 | 70.9* | -39.7 | 0.3 | 135.3*
COc1ccc(NC(=O)Nc2ccc3nccnc3c2)cc1 | 94.9 | 12.2 | 57.1* | -31.2 | 0.4 | 129.9*
COc1ccc(C(=O)NCCn2ccc3ccccc32)cc1 | 96.1 | 5.8 | 7.1 | -16.8 | 0.9 | 115.5
COc1ccc(NC(=O)Nc2cccnc2)cc1 | 108.0 | -2.5 | 58.0* | -14.4 | 0.4 | 111.1
Cc1ccc(/C=N/Nc2cn[nH]c(=O)n2)o1 | 100.6 | 1.6 | -6.0 | -5.9 | 1.1 | 103.8
CC(C)CNC(=O)COc1ccccc1[N+](=O)[O-] | 109.9 | -17.4 | -7.3 | -4.3 | 1.1 | 104.0
O=C(O)c1cc(N/N=C/c2ccc(OCc3ccccc3)cc2)ccc1Cl | 111.1 | -11.1 | 8.0 | -37.2 | 0.9 | 134.0*
COc1ccc(C(=O)c2ccc(N(C)C)cc2)c(OC)c1 | 97.2 | 7.9 | -4.9 | -16.7 | 1 | 115.1
C/C(=N\NC(=O)c1ccccc1)c1ccc(NC(=O)c2cccs2)cc1 | 90.6 | 7.3 | -0.7 | -39.4 | 1 | 135.9*
CCCCNC(=O)C1CC(c2cccc([N+](=O)[O-])c2)=NO1 (stereo not drawn) | 118.1 | -12.4 | -6.2 | -44.7 | 1.1 | 140.3*
CC(Oc1ccccc1)C(=O)NC1=NCCS1 (stereo not drawn) | 115.0 | -10.5 | 7.3 | -36.2 | 0.9 | 133.7*
Cc1ccc(-c2csc(Cc3nc(-c4cc5ccccc5oc4=O)cs3)n2)cc1 | 97.0 | 11.1 | -4.1 | 8.8 | 1 | 92.1
CCOC(=O)N1CCN(C(=O)CSc2nnc(-c3ccc(C(C)(C)C)cc3)o2)CC1 | 102.0 | -2.2 | 53.1* | 14.7 | 0.5 | 87.1
Cc1nn(-c2ccccc2)c(Cl)c1/C=N/Nc1ccc(Cl)c(C(=O)O)c1 | 62.6 | 43.9* | 86.7* | 42.1* | 0.1 | 62.5
Cc1ccc(NC(=O)C(OC(=O)c2ccc(C=O)cc2)c2ccccc2)cc1Cl (stereo not drawn) | 107.2 | -8.9 | -3.7 | -6.9 | 1 | 106.3
C=CCn1c(SCC(=O)N2CCc3ccccc3C2)nnc1-c1ccncc1 | 100.5 | -3.2 | -3.1 | -8.6 | 1 | 107.6
CC(NC(=O)Cn1c(NCCO)nc2ccccc21)C1CC2CCC1C2 (stereo not drawn) | 100.3 | 3.3 | 0.0 | -38.8 | 1 | 133.5*
O=S(=O)(CCc1nc2ccccc2[nH]1)c1ccc(Cl)cc1 | 103.0 | 5.3 | -3.6 | -7.7 | 1 | 107.0
COC(=O)CCCNc1ncccc1[N+](=O)[O-] | 99.2 | 3.2 | -2.1 | -2.4 | 1 | 100.7
Cc1ccc(N2C(=O)c3ccc(N)cc3C2=O)cc1C | 100.9 | 1.7 | 18.9 | -45.0 | 0.8 | 140.8*
Cc1ccc(O)c(-c2cc3ccccc3[nH]2)c1 | 96.8 | 7.5 | 0.1 | -1.0 | 1 | 101.0
Cc1sc(NC(=S)NC(=O)CCc2ccccc2)c(C(N)=O)c1C | 155.7* | -61.7 | -9.6 | -15.0 | 1.1 | 113.4
O=C(O)CCCSc1nccn1-c1ccccc1 | 100.3 | 10.1 | -5.3 | -4.1 | 1.1 | 102.1
Clc1ccc(SCc2cn3ccsc3n2)cc1 | 97.3 | 6.2 | 19.7 | -38.0 | 0.8 | 134.4*
